Compounds with a hit are over-represented: about 1.2% of the library has one in this group of screens.
CRFBP-R2 agonist = agonists of human CRF-binding protein/CRF-R2 receptor complex. HEK293 CRF-R2/CRF-BP, calcium dye fluorescence (FLIPR); percent of saturating CRF peptide response. activation, % at 13.2 µM. actives 0.46% (n = 350,000). AID 588473;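 active = activation of at least 50%, plus an integration ratio under a set limit after plate pattern correction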;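 also: plate controls were neutral control wells without compound for no effect and CRF at EC100 for full effect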
Tn6 DDE FP = disrupts Tn6 cyclic peptide binding to fibrin D-Dimer-E complex | P02675 | Fibrin DD(E) TRITC-Tn6 fluorescence polarization displacement | inhibition, % at 8.3 µM | actives 0.21% (n = 370,000);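 active = inhibition above a per-campaign cutoff: mean of compounds within control limits plus 3 SD, cut at about 15% in these data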;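 also: 0% = median of all compound wells on the plate and 100% = blocking peptide control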
Target sequence (P02675 whole entry, looked up): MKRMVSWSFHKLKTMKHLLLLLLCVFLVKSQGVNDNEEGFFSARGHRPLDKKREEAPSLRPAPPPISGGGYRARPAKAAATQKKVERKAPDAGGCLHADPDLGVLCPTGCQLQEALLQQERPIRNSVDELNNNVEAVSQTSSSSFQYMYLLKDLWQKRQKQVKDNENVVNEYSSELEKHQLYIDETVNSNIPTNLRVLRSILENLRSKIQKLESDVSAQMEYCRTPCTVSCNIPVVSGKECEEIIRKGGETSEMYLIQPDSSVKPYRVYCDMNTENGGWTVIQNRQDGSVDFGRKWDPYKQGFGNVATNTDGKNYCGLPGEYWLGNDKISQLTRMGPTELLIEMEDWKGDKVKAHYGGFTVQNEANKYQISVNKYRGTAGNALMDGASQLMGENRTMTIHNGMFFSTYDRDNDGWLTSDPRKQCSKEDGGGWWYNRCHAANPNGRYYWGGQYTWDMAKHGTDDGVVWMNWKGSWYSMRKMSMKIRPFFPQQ
Tn7 DDE FP = inhibitors of Tn7 peptide binding to human fibrin DD(E); FP displacement of FITC-Tn7 peptide from fibrin DD(E); 0% = median of compound wells per plate; inhibition, % at 8.3 µM; actives 0.13% (n = 370,000); AID 720508;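 active = inhibition above the mean of compounds falling within the control limits plus 3 SD of them, cut at about 14% in these data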;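 also: 0% = plate median of compound wells and 100% = 10 µM Aha-Tn7 peptide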
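Assay system: human fibrin DD(E). Input: DD(E) 2 µM final. Medium: Tris buffer with calcium and detergent, pH 7.8. Compound dosing: single point at 8.3 µM. Timing: 10 min plus 3 h, room temperature. Technique: fluorescence polarization of the labelled Tn7 tracer. Read-out: percent inhibition. Replicates: singlicate testing.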
CRFBP-R2 block = CRF-BP/CRF-R2 complex antagonism; HEK293 CRF-R2/CRF-BP, CRF-induced calcium fluorescence; inhibition, % at 11.8 µM; actives 0.59% (n = 350,000); AID 588475;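 active = inhibition of the ligand-induced calcium signal above about 50% at the single tested concentration, limit read from the data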
* marks the source's active call; other numbers are inactive results; i = inactive; / = no result shown.

SMILES	CRFBP-R2 agonist	Tn6 DDE FP	Tn7 DDE FP	CRFBP-R2 block
FC(F)(F)c1cc(CNC2CCC23CCC(c2ccccc2)CC3)ccc1Cl (stereo not drawn)	/	-11	7	/
O=C(/C=C/c1cccs1)NC(=S)NNC(=O)c1ccccc1O	63*	-8	6	-14
O=C(CC[C@H]1O[C@@H](n2ccc(=O)[nH]c2=O)[C@H](O)[C@@H]1O)NCc1ccco1	/	-3	-4	/
COc1ccc(CC(=O)N2CCN(c3ccccc3F)CC2)cc1OC	1	-6	-14	10
CC(C)(C)OC(=O)N1CCC(c2cc(=O)n3[nH]cc(C(=O)NC4CCCC4)c3n2)CC1	0	3	-2	51*
COC(=O)[C@]12C[C@H](CC(=O)NCCC(C)C)C(=O)N(CCc3ccc(OC)c(OC)c3)C1=C[C@H](C(C)C)O[C@@H]2C1CC1	/	4	0	/
CN(C)C(=O)Nc1ccccc1	0	6	3	1
CN(C)S(=O)(=O)c1ccc2c(c1)nc(CCC(=O)O)n2C	2	1	3	43
Cc1nn(CCC(=O)NNC(=O)Nc2ccccc2F)c(C)c1[N+](=O)[O-]	/	1	5	/
CC(=O)Nc1ccc(S(=O)(=O)N2CCC(c3nnc(-c4ccc(C)cc4)o3)CC2)cc1	-5	/	/	77*
COC(=O)[C@]12C[C@H](CC(=O)N3CCC(c4ccccc4)CC3)C(=O)N(Cc3ccco3)C1=C[C@H](COCc1ccccc1)O[C@@H]2C	/	0	0	/
CCN(CC)S(=O)(=O)c1ccc2c(c1)N(CC(=O)NCc1ccco1)C(=O)CO2	-1	4	9	83*
Cc1ccc(S(=O)(=O)NCC(=O)N(CCc2ccccc2)CC(=O)NCc2ccco2)cc1	-1	7	2	12
COC(=O)C[C@@H]1CC[C@H](NC(=O)Nc2ccc(OC)cc2)[C@@H](CO)O1	/	5	1	/
COc1ccc(/C=C2\CC/C(=C\c3ccc(OC)cc3OC)C2=O)c(OC)c1	88*	9	2	-84
CCN(CC)c1ccc2cc(-c3nc(-c4ccc(OC)cc4)cs3)c(=O)oc2c1	338*	0	-1	-404
CCN1CCN(Cc2ccc(NC(=O)c3cccc(-c4ccc5nc(NC(=O)C6CC6)sc5n4)c3)cc2C(F)(F)F)CC1	/	-12	-6	/
CCn1nc([N+](=O)[O-])c(C(C#N)c2nc3ccccc3n2C)c(Cl)c1=O (stereo not drawn)	-2	3	-5	27
COc1ccccc1NS(=O)(=O)c1cc(N)ccc1N1CCOCC1	-2	-1	7	-10
CCOc1ccccc1NC(=O)C1CCC(=O)N1S(=O)(=O)c1ccc(C)cc1 (stereo not drawn)	-1	-1	2	82*
Brc1ccc(-c2noc(CCc3ccccc3)n2)o1	1	7	-3	61*
Cc1cccc(OCC(=O)NCc2ccccc2)c1	0	1	-9	6
O=C(COc1cccc(Cl)c1)Nc1ccc(N2CCOCC2)cc1	7	-6	-7	80*
O=C(NCCc1cn[nH]c1)C1CCC(=O)N(CCc2cccc(F)c2)C1 (stereo not drawn)	-1	7	-1	104*
CC(=O)NCc1ccc(C(=O)O)cc1	0	-9	-3	86*
SMILES	CRFBP-R2 agonist	Tn6 DDE FP	Tn7 DDE FP	CRFBP-R2 block
C[C@@H]1C(=O)N2N=Cc3cc4ccccc4cc3[C@H]2N2N=Cc3cc4ccccc4cc3[C@@H]12	/	0	9	/
Cc1ccc(NC(=O)COC(=O)CN2C(=O)NC3(CCCC3)C2=O)cc1S(=O)(=O)N(C)C	2	-6	2	61*
COC(CNc1ncnc2c1cnn2C)OC	1	-5	1	53*
CC(=O)Nc1ccc(S(=O)(=O)N2CCC(NC(C)=O)(c3cccc(F)c3)CC2)cc1	-7	2	0	51*
CN1CC(c2ccccc2)C2(SC(=S)N(Cc3ccco3)C2=O)C12C(=O)Nc1ccccc12 (stereo not drawn)	0	2	15*	33
COc1ccc(C(=O)NNC(=O)c2ccc(C(C)(C)C)cc2)cc1	2	-11	2	3
COCCN(CC1CCCN(C2Cc3ccccc3C2)C1)C(=O)c1cccc(C)c1 (stereo not drawn)	0	6	4	11
Oc1[nH]c2ccccc2c1N=Nc1ccc(F)cc1	62*	-2	-38	-59
CCOC(=O)C1=NN(C(=O)c2ccc(OC)cc2)C(O)(c2ccc(Cl)cc2)C1 (stereo not drawn)	80*	-2	-11	-4
COC(=O)c1ccc(S(=O)(=O)N2CCC(NC(=O)CCc3ccccc3)CC2)cc1	/	-2	-3	/
COC(=O)c1ccc(CSc2nc3ccccc3c(=O)n2-c2ccccc2)o1	0	-4	3	53*
COC(=O)C1CN(Cc2ccc(OC)cc2)CCS(=O)(=O)N1Cc1ccc(C(F)(F)F)cc1 (stereo not drawn)	/	-2	-7	/
O=[N+]([O-])c1cccc(/C=N/NC2=NCCCCC2)c1	-2	4	8	52*
Nc1nc(SCC(=O)Nc2cc(Cl)c(Cl)cc2Cl)n[nH]1	-1	-2	-5	-12
CCN(CC)C(=O)CCn1nc(-c2ccc(C)cc2)c2ccccc2c1=O	-3	/	/	-17
O=S(=O)([N-]c1nc2ccccc2nc1-[n+]1ccccc1)c1ccccc1	1	4	3	10
Cc1ccc2oc(=O)c(/C=C(\O)c3sc(C)nc3C)nc2c1	123*	-6	-5	-106
CSCC[C@H](NC(=O)c1cccc(S(=O)(=O)N2CCN(C)CC2)c1)c1nc2ccccc2[nH]1	71*	8	5	-27
Cc1ccccc1Cn1cccc1/C=C1/C(=N)N2C=CSC2=NC1=O	-1	6	-1	55*
O=C(C(=O)N1CCN(S(=O)(=O)c2cccc3ccccc23)CC1)c1cccc(C(F)(F)F)c1	/	1	-7	/
N#C/C(=C\c1ccc(N2CCCCC2)o1)C(N)=O	36	3	-9	-25
COC(=O)/C=C1/S/C(=N/NC(=O)c2ccc(Cl)cc2Cl)NC1=O	-2	-1	5	51*
CCN(CC)c1ccc(/C=C(\C#N)C(N)=O)cc1	2	-4	-14	-7
Nc1nc(Cl)cc(N2CCOCC2)n1	0	2	-3	-13
Fc1cccc(Nc2nc3ccccc3n3cnnc23)c1	-1	8	2	-58
CCS(=O)(=O)Nc1ccc(-c2nc3cccnc3s2)cc1	89*	0	2	-15
CCN1CCN(C2=CC3=CC(=C(C#N)C#N)CCC3CC2)CC1 (stereo not drawn)	500*	/	/	i
